Assay results from ChEMBL document CHEMBL1125780, “Monovalent sialosides that bind tightly to influenza A virus” (J Med Chem, 1991).

Molecular target: Hemagglutinin (Influenza A virus (strain A/X-31 H3N2)) (UniProt P03438)
Test: Inhibition of influenza A, strain X-31, induced hemagglutinination of chicken erythrocytes
Assay type: functional
Details: Influenza A virus (A/X-31(H3N2))
Procedure, shortened: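 Binding affinities come from hemagglutination inhibition with adult chicken red blood cells. Each is reported as a relative affinity against methyl α-sialoside (Neu5Acα2Me), whose affinity is set at 1.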

Chain of Hemagglutinin (Influenza A virus (strain A/X-31 H3N2)) (P03438 whole entry): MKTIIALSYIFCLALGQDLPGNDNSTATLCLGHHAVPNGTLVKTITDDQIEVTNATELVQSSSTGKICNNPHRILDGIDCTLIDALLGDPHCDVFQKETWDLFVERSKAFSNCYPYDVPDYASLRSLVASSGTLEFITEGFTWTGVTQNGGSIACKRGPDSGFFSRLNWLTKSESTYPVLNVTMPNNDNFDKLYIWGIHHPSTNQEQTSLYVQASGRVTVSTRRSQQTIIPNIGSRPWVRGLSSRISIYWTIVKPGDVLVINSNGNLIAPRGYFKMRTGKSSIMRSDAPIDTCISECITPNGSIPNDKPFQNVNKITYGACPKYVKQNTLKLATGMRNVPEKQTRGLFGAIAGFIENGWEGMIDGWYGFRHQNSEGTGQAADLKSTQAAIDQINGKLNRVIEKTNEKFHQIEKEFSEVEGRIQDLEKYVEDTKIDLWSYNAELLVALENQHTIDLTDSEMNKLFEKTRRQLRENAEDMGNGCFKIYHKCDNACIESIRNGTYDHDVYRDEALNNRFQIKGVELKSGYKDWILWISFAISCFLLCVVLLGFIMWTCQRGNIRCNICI

SMILES | Relative affinity
CC(=O)NC1C(O)CC(OCCCCC(=O)NNS(=O)(=O)c2cccc3c(N(C)C)cccc23)(C(=O)O)OC1[C@H](O)[C@H](O)CO (some centres undefined) | 4
CC(=O)NC1C(O)CC(OCCCCC(=O)NCc2cccc(C(=O)O)c2)(C(=O)O)OC1[C@H](O)[C@H](O)CO (some centres undefined) | 16
CC(=O)NC1C(O)CC(OCCC(=O)NCc2cccc3ccccc23)(C(=O)O)OC1[C@H](O)[C@H](O)CO (some centres undefined) | 8
CNC(=O)CCCCOC1(C(=O)O)CC(O)C(NC(C)=O)C([C@H](O)[C@H](O)CO)O1 (some centres undefined) | 1
CC(=O)NC1C(O)CC(OCCCCCCCCC(=O)NCc2cccc3ccccc23)(C(=O)O)OC1[C@H](O)[C@H](O)CO (some centres undefined) | 16
CC(=O)NC1C(O)CC(OCCCCCCC(=O)NCc2cc3ccccc3c3ccccc23)(C(=O)O)OC1[C@H](O)[C@H](O)CO (some centres undefined) | 64
CC(=O)NC1C(O)CC(OCCCCCCCCC(=O)NCc2ccccc2)(C(=O)O)OC1[C@H](O)[C@H](O)CO (some centres undefined) | < 8
CC(=O)NC1C(O)CC(OCCCCC(=O)NCc2cccc3ccccc23)(C(=O)O)OC1[C@H](O)[C@H](O)CO (some centres undefined) | 32
CC(=O)NC1C(O)CC(OCCCCC(=O)NCc2ccccc2)(C(=O)O)OC1[C@H](O)[C@H](O)CO (some centres undefined) | 8
CC(=O)NC1C(O)CC(OCCCCC(=O)NCc2cc3ccccc3c3ccccc23)(C(=O)O)OC1[C@H](O)[C@H](O)CO (some centres undefined) | 32
CC(=O)NC1C(O)CC(OCCCCC(=O)NCc2ccc3ncccc3c2)(C(=O)O)OC1[C@H](O)[C@H](O)CO (some centres undefined) | 8
CC(=O)NC1C(O)CC(OCCCCCCC(=O)NCc2ccccc2)(C(=O)O)OC1[C@H](O)[C@H](O)CO (some centres undefined) | 16
CC(=O)NC1C(O)CC(OCCCCCCC(=O)NCc2cccc3ccccc23)(C(=O)O)OC1[C@H](O)[C@H](O)CO (some centres undefined) | 64
CC(=O)NC1C(O)CC(OCCCCC(=O)NCCNC(=O)OCc2ccccc2)(C(=O)O)OC1[C@H](O)[C@H](O)CO (some centres undefined) | 4
